T cruzi inh: inhibitors of intracellular T. cruzi growth, primary screen, luminescence, NIH3T3 host cells; T. cruzi beta-gal in NIH3T3, 90 h; inhibition, % (test concentration not listed); 300,000 compounds, 1.4% hits; AID 1885, 2009;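 active = mean inhibition across valid replicates above about 55%, limit read from the data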;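 note: signal also drops with host cell toxicity which is not excluded here; 0% = plate median of DMSO wells and 100% = zero luminescence signal; higher percent means less beta-gal luminescence so fewer parasites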
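Material: NIH/3T3 host cells with β-galactosidase reporter T. cruzi; Input: 5,000 host fibroblasts per well; Medium: DMEM, 2% fetal bovine serum; Compound: 50 nL DMSO compound solution per well; Schedule: 3 h host attachment, then at least 90 h co-culture; Detection: luminescent β-galactosidase signal after 60 min lysis.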
NS3 helicase inh: inhibitors of HCV NS3 helicase, primary screen, biochemical, Cy5 molecular beacon fluorescence; Hepatitis C virus NS3 helicase; NS3 helicase DNA unwinding; 290,000 compounds, 0.56% hits; inhibition, % at 10.9 µM;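 active = inhibition above the mean of all tested compounds plus 3 SD, set per campaign, cut at about 35% in these data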;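 note: 0% = DMSO wells and 100% = thioflavine S control wells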
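Test system: hepatitis C virus NS3 helicase domain fragment enzyme. Also added: annealed dual-labelled DNA beacon duplex, ATP-started. Timing: 60 min unwinding reaction at 25 °C after ATP addition. Technique: Cy5 fluorescence. Measure: % inhibition of unwinding.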
MEKK2wt PB1 HTS: modulators of MEK5 binding to wildtype MEKK2, primary screen, biochemical, multiplex bead flow cytometry, Alexa488-MEK5. Alexa488-MEK5 binding to MEKK2 WT; actives lie on both sides. binding response (% of control), % at 10 µM. 290,000 compounds, 1.1% hits. AID 1531, 2009; in the data active = binding response below about 67% or above about 130%
MEKK3 PB1 HTS: modulators of MEKK3-MEK5 PB1 binding, primary screen, biochemical, wildtype MEKK3, multiplex bead flow cytometry, Alexa488-MEK5; Mitogen-activated protein kinase kinase kinase 3 (Homo sapiens), Q99759; bead-based flow cytometry, Alexa488-MEK5 binding to MEKK3; actives lie on both sides; 0 = blocked by unlabeled MEK5, 100 = vehicle; binding response (% of control), % at 10 µM; 290,000 compounds, 1.4% hits;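 active = binding response more than 3 SD above or below the average of its plate-row segment, actives on both sides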;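 note: Alexa488 bead fluorescence after subtracting the streptavidin-only scavenger bead signal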
Target sequence (Q99759 whole entry, looked up): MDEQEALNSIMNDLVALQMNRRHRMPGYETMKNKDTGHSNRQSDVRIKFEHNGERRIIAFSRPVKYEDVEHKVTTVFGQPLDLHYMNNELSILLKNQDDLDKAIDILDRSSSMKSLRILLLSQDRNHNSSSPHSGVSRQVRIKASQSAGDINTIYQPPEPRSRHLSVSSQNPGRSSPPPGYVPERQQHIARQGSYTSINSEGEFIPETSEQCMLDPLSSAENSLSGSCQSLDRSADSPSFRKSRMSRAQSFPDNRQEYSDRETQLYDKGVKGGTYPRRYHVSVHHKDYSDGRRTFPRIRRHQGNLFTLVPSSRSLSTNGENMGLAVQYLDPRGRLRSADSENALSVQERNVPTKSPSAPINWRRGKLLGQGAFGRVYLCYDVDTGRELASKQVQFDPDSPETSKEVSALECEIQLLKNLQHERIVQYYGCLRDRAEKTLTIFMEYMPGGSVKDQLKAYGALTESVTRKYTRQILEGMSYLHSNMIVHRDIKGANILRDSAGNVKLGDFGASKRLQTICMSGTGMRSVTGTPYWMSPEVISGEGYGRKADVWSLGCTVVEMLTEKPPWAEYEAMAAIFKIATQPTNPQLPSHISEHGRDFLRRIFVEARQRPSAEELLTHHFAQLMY
MEKK2 mut-MEK5: MEK5 binding signal on mutant MEKK2 PB1, primary screen, biochemical, multiplex bead flow cytometry, Alexa488-MEK5; 290,000 compounds, 0.35% hits; percent response, % at 10 µM; Alexa488-MEK5 binding to MEKK2 mutant; AID 1530, 2009; in the data active = percent response above about 24%, passing the limit was not always enough
FID counter: compounds displacing fluorescent DNA intercalator, primary screen, artefact control for HCV NS3 helicase inhibitor project, biochemical, FID fluorescence; inhibition, % at 7.9 µM; DNA fluorescent intercalator displacement; 290,000 compounds, 0.17% hits; in the data active = inhibition above about 37%;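 note: 0% = vehicle and 100% = reference compound; higher means more ethidium bromide displaced from hairpin DNA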
* = called active by the depositor; . = no result given. Most compounds without a hit are left out; they make up all but 4.1% or so of the library.

SMILES	T cruzi inh	NS3 helicase inh	MEKK2wt PB1 HTS	MEKK3 PB1 HTS	MEKK2 mut-MEK5	FID counter
Cc1cc(OC(=O)c2ccco2)c2c3c(c(=O)oc2c1)CCCC3	-10	4	101	102	-2	-2
O=c1[nH]c(=S)n(CCC2=CCCCC2)c(O)c1C=NCc1cccnc1	-14	-4	99	102	3	0
CN1CCc2nc(SCc3cccc(Br)c3)c(C#N)cc2C1	49	-33	120	103	11	2
CCC(=NCCCN(CC)CC)c1c(O)n(C2CCCCC2)c(=O)[nH]c1=O	66*	4	111	102	1	7
C[n+]1c2ccccc2nc2ccc(NCCO)cc21	10	21	95	85	0	-105
COc1ccc2c(c1OC)CN1CCc3cc4c(cc3C1C2)OCO4 (centres undefined)	58*	2	105	104	3	-12
N/C(=N\[N+](=O)[O-])N1CCN(C(=O)Oc2ccccc2)CC1	-3	9	106	104	4	-3
CCCCn1c(=O)c(C(=O)Nc2ccccc2S(N)(=O)=O)c(O)c2ccccc21	-3	-3	108	102	5	-6
CCC(C)N1C(=O)/C(=C\c2ccc(N3CCCCCC3)cc2)C(=O)NC1=S (centres undefined)	-5	7	64	88	51*	-3
CN1CCN(c2cccc3c2C(=O)c2ccccc2C3=O)CC1	33	14	110	111	-1	60*
CC(=O)O[C@@]12CO[C@@H]1C[C@H](O)[C@@]1(C)C(=O)[C@H](O)C3=C(C)[C@@H](OC(=O)[C@H](O)[C@@H](NC(=O)c4ccccc4)c4ccccc4)C[C@@](O)([C@@H](OC(=O)c4ccccc4)C12)C3(C)C (some centres undefined)	55*	-21	101	98	2	-46
CNCC(O)c1cccc(OC(=O)c2ccccc2C)c1 (centres undefined)	.	-21	.	.	.	31
FC(F)(F)c1ccccc1N1CC1c1ccncc1 (centres undefined)	2	-2	103	101	0	-4
CN1CCN(c2ccc([N+](=O)[O-])c(N/N=C3\CN4CCC3CC4)c2)CC1	40	-2	95	96	-1	42*
CCC(C(=O)N1CCC2(CC1)OCCO2)n1c2ccccc2c2nc(=O)cc(C)n21 (centres undefined)	1	3	102	97	-1	-25
COc1ccc(CNCCc2c[nH]c3ccccc23)c(OC)c1OC	11	-8	118	105	8	6
CCN(CC)CCCN=C(C)c1c(O)n(C2CCCCC2)c(=O)[nH]c1=O	65*	8	108	102	6	9
COc1ccc(N2C(=O)CC(=O)NC2=O)cc1	-17	9	106	104	1	-15
CCCCCn1c(=O)c(C(=O)Nc2ccccc2S(N)(=O)=O)c(O)c2ccccc21	69*	10	109	119	-1	-9
COc1ccc(/C=N\N=C(N)N)cc1	62*	6	95	102	-2	-1

Compound activity (PubChem)
